In the library only some 2.2% were active in any assay of this set; here they are far more common.
IMP-1 inhibitor: inhibitors of Pseudomonas aeruginosa IMP-1 metallo-beta-lactamase. purified IMP-1, nitrocefin hydrolysis, epi-absorbance fluorescence. inhibition, % at 5.6 µM. hit rate 0.45% among 290,000. AID 1556;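 active means inhibition above the mean plus 3 SD of all compounds in the same screening run, cut at about 4.5% in these data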;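 further: 0% = IMP-1 with DMSO and 100% = DMSO wells lacking enzyme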
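System: purified IMP-1 / Input: IMP-1 dispensed at 0.2 nM / Medium: 50 mM HEPES pH 7.1, 50 µM ZnSO4, 0.05% Brij 35 / Timing: 15 min enzyme–compound preincubation, then 25 min nitrocefin reaction, 25 °C / Technique: plate fluorescence quenching by hydrolysis product, ex 480/em 530 nm / Repeats: singlicate testing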
PvdQ acylase: P. aeruginosa PvdQ acylase inhibition; purified PvdQ acylase, fluorescence plate reader; inhibition, % at 10 µM; hit rate 0.063% among 340,000; AID 488965; in the data active means inhibition above about 30%, passing the limit was not always enough;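 further: 0% = vehicle neutral wells and 100% = reference inhibitor wells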
VIM-2 inh: blocks Pseudomonas aeruginosa VIM-2 metallo-beta-lactamase. purified VIM-2, nitrocefin hydrolysis, epi-absorbance fluorescence. inhibition, % at 5.6 µM. hit rate 0.89% among 290,000;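 active means inhibition above the mean of all tested compounds plus 3 SD, cutoff set per screening run, cut at about 7.5% in these data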;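 further: red hydrolysis product quenches plate fluorescence so inhibitors raise well fluorescence; 0% = enzyme with DMSO and 100% = DMSO without enzyme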
CR mimetic SO: yeast age-related superoxide inhibition as caloric restriction mimetic | hit rate 0.18% among 330,000 | superoxide response (% of plate mean), % at 10 µM | S. cerevisiae aged cells, superoxide DHE fluorescence; hits give low values | AID 2690;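 active means superoxide response under a set limit, about three screen SD below normal, cut at about 65% in these data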;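 further: yeast aged for seven days with compound at 30 °C before DHE staining; 100% = average MFI of all compound-treated wells on the plate with controls excluded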
PHOSPHO1 inh: inhibitors of human PHOSPHO1 phosphatase | Q8TCT1 | recombinant PHOSPHO1, absorbance phosphatase assay | inhibition, % at 13.3 µM | hit rate 1.1% among 290,000; in the data active means inhibition above about 60%
Target sequence (Q8TCT1 whole entry, looked up): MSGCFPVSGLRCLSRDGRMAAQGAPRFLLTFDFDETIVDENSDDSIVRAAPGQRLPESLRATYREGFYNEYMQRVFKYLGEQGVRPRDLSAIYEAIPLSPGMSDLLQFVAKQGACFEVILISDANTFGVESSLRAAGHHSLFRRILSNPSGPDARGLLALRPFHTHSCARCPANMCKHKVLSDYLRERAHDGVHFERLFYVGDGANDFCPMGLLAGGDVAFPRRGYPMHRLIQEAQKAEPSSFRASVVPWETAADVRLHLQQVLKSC
* marks the source's active call; other numbers are inactive results; / = no result shown.

SMILES	IMP-1 inhibitor	PvdQ acylase	VIM-2 inh	CR mimetic SO	PHOSPHO1 inh
O=C(CSc1nc2cc(Cl)ccc2s1)c1ccco1	0	-1	-1	95	91*
Fc1ccccc1-c1nnc2ccc3ccccc3n12	4.8*	-11	-2	98	44
Cc1ccc(C)c(N2N=C(C(=O)OCC(=O)N(C)c3ccccc3)CCC2=O)c1	/	-5	/	/	/
CCC1(CC)NC(=O)N(CC(=O)OC(C)C(=O)Nc2cc([N+](=O)[O-])ccc2OC)C1=O (stereo not drawn)	1	3	2	99	46
CN(C)c1ccc(/C=C/C(=O)c2cccnc2)cc1	7.8*	-12	4	103	60*
CCN(CC)c1ccc(NC(=O)c2ccccc2)cc1S(=O)(=O)Nc1ccccc1OC	-2	6	-3	83	95*
CC(C)Sc1nc2c(c(=O)[nH]c(=O)n2C)n1Cc1ccc(Cl)cc1	-4	-12	-3	113	84*
O=C(C[n+]1ccccc1)Nc1ccc(Cl)c([N+](=O)[O-])c1	-3	-3	4	98	/
Clc1nssc1=Nc1ccccc1	-2	4	-2	/	97*
C/C(=N/Nc1nc(-c2ccc(Cl)cc2)cs1)c1cccs1	-4	-4	-5	94	92*
Cc1ccc(-n2c(Cn3nc(C(F)(F)F)cc3C)n[nH]c2=S)cc1	-1	5	-5	96	81*
N#CCCn1c(SCC(=O)N2CCN(S(=O)(=O)c3ccccc3)CC2)nc2ccccc21	-4	-14	-2	97	86*
Fc1ccc(-c2n[nH]c(=S)n2-c2ccc3c(c2)OCCO3)cc1	0	-7	9.2*	115	-10
Cc1cc(-c2n[nH]c(=S)n2/N=C/c2cccc([N+](=O)[O-])c2)n[nH]1	-3	-5	-3	94	1
Nc1c(C(=O)N2CCOCC2)sc(=S)n1-c1ccccc1	-3	-16	-4	98	97*
CCn1c(SCC(=O)N2CCN(c3ccccc3)CC2)nc2c(c1=O)SC(C)C2 (stereo not drawn)	4.9*	-15	0	104	-8
O=S(=O)(CCN1C=CC(C(F)(F)F)=NCC1)c1ccc(Cl)cc1Cl	-4	6	-4	89	4
COc1ccc(C2CC(c3ccc(OC)cc3OC(C)=O)=NN2C(=O)c2ccccc2)cc1 (stereo not drawn)	-5	-2	-1	96	29
c1ccc(N2CCN(c3ncnc4c3oc3ccccc34)CC2)cc1	-1	-13	-1	93	-61
Cc1oc2c(C)c3oc(=O)c(CCC(=O)NCCCN4CCCC4=O)c(C)c3cc2c1C	0	-8	-1	86	24
Nc1[nH]c(=O)[nH]c(=O)c1N=Nc1ccc(C(=O)O)cc1	-3	-8	-2	122	24
NC(=O)C[n+]1cccc2ccccc21	3	9	3	106	94*
CN(C(=O)CSc1nc2ccccc2o1)C1CCCCC1	/	-2	/	/	/
CC1=CC(C)(C)N(C(=O)CNC2CCCC2)c2cc(C)ccc21	34*	-5	-5	97	23
CCOC(=O)/C(=N\Nc1ccc(OC)cc1)c1csc(Nc2ccccc2)n1	-4	-4	-4	92	90*
SMILES	IMP-1 inhibitor	PvdQ acylase	VIM-2 inh	CR mimetic SO	PHOSPHO1 inh
CC1=CC(C)C(C(=O)O)C(C(=O)N2CCN(C)CC2)C1 (stereo not drawn)	-2	4	9.3*	90	44
CCOc1cc(/C=N/N=C2/NC(=O)C(CC(=O)O)S2)ccc1OCc1ccc(Cl)cc1 (stereo not drawn)	-2	-2	-1	99	-5
O=S(=O)(CCSc1nc2ccccc2s1)c1nc2ccccc2s1	-2	-5	-3	104	76*
COC(=O)c1ccccc1NC(=S)NC(=O)COc1ccccc1Cl	-5	-17	-4	107	23
CCN1CCN(C(=O)c2ccc3c(Cl)c4c(nc3c2)CCCC4)CC1	-1	-7	8.2*	88	17
CCn1cc([N+](=O)[O-])c(C(=O)Nc2ccn(Cc3ccccc3)n2)n1	-3	-4	12*	107	14
Cc1cc(NC(=O)COc2ccc(F)c(Cl)c2)no1	-1	2	0	100	19
Clc1cccc(-c2nnc(SCc3nc4ccccc4[nH]3)n2Cc2ccco2)c1	-2	9	0	94	77*
O=C(COc1cccc(C(F)(F)F)c1)Nc1cccc(S(=O)(=O)NC2=NCCCCC2)c1	/	-3	/	/	/
CCC(=O)c1ccccc1OCCCCn1cncn1	8.4*	5	0	89	30
CCCCNC(=O)c1cc2c(=O)n3cccc(C)c3nc2n(Cc2ccccc2)c1=N	-3	-29	-2	105	-4
COc1ccc(COC(=O)CCc2c[nH]c3ccccc23)cc1F	1	-14	0	101	15
S=c1[nH]ncn1/N=C/c1cccs1	-4	-14	-2	94	-10
O=C(Nc1nc2c(s1)CCCC2)C1CCCN1C(=O)c1cccs1 (stereo not drawn)	-5	9	-1	91	95*
O=C1S/C(=C/c2ccc(N3CCOCC3)o2)C(=O)N1Cc1ccc(F)cc1	-1	11	-2	108	-81
c1ccc(N2CC3COc4ccccc4C3=N2)cc1 (stereo not drawn)	/	-13	/	/	/
COc1cc(/C=C/C(=O)c2c(O)cc(C)oc2=O)cc(OC)c1O	-2	2	-3	104	80*
COC(=O)c1ccc(CSc2nnc3n(Cc4ccccc4OC)c(=O)c4ccccc4n23)o1	/	-11	/	108	73*
S=c1[nH]ncn1/N=C/c1ccccn1	-4	1	-3	109	98*
Cn1c(CNC2CCCCC2)c(C#N)c2ccccc21	0	-6	-1	103	46
COc1cc(N2C(=O)C=CC2=O)c(OC)cc1Cl	-2	14	-2	98	39
CCOc1ccc(OCCC(=O)N(CCOC)c2c(N)n(Cc3ccccc3)c(=O)[nH]c2=O)cc1	/	-10	/	/	/
CCn1c(SCC(=O)N2CCN(c3ccc(F)cc3)CC2)nc2ccccc2c1=O	-2	12	-2	91	-31
Cc1cc(C(=O)CSc2nnc(-c3ccccc3)o2)c(C)n1CC1COc2ccccc2O1 (stereo not drawn)	3	-18	-1	107	-35
Nc1nc(NCCCN2CCOCC2)nc(Nc2cccc(F)c2)c1[N+](=O)[O-]	-4	4	9.7*	95	3
Cc1cc(C)cc(NC(=O)Cc2ccc(S(=O)(=O)N3CCCC3)s2)c1	/	3	/	100	/
COc1ccc(Nc2nc(NCCCN3CCOCC3)nc(N)c2[N+](=O)[O-])cc1	-2	4	1	87	16
Cc1cccn2c(=O)c3cc(S(=O)(=O)c4ccccc4)c(=N)n(Cc4cccnc4)c3nc12	-2	-13	10*	108	-27
CCc1cc(C(=O)N2CCCC(C(=O)c3cccc4ccccc34)C2)n(C)n1 (stereo not drawn)	-1	-14	0	92	35
